This is a sample that favours compounds with a hit; in the whole collection about 7.6% have one here.
D1 mod = D1 CRE-luciferase signal change, two-sided – cell-based, HEK293 D1, dopamine EC30, D1 allosteric modulator project, primary screen | D(1A) dopamine receptor (Homo sapiens), P21728 | hit rate 5.9% among 58,000 | dopamine EC30 potentiation; actives deviate in either direction | AID 641, 2007 | B-score at 10 µM;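 active = luminescence count or its row- and column-corrected plate score outside the 99.7% band of the plate's sample wells, on either side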
Target sequence (P21728 whole entry, looked up): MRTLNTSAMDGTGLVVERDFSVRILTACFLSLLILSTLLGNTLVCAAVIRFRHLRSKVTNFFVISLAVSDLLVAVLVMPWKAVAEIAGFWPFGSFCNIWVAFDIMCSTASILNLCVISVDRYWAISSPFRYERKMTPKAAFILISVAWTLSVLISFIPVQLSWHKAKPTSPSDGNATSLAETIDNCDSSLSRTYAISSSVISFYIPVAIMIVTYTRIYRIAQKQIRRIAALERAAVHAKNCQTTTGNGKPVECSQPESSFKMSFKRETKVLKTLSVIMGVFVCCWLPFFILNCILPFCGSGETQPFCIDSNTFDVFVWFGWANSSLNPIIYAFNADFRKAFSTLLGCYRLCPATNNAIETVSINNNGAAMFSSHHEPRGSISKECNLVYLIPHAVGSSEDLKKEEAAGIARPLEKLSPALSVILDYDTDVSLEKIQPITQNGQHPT
M1 ag = M1 muscarinic receptor agonists, primary screen, CHO-M1 cells, Fluo-4 calcium, agonist mode; Muscarinic acetylcholine receptor M1; Fluo-4 calcium fluorescence; stronger effect = higher value; B-score at 10 µM; hit rate 3% among 64,000; AID 626, 2007;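 active = fluorescence rise, raw or as B-score row- and column-corrected plate score, outside the 99.7% band of its plate's samples, either direction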
HEK293 NFkB inh = inhibitors of PMA/ionomycin-induced NF-kB reporter, primary screen, antigen receptor NF-kB inhibitor project, cell-based, HEK-293 luciferase reporter, luminescence; HEK-293 NF-kB luciferase reporter; hit rate 0.21% among 62,000; AID 465, 2006; inhibition, % at 3 µM;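 active = inhibition above the mean of all tested compounds plus 3 SD, cut at about 40% in these data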;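 note: 0% = stimulated DMSO wells and 100% = 10 µM reference inhibitor 5653914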
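Signal: luciferase luminescence; Material: HEK-293 cells with stable firefly luciferase reporter driven by four HIV NF-kB elements; Probe or stimulus: PMA with ionomycin; Replication: tested once; Times: 1 h compound pretreatment, then 16 h stimulation at 37 °C, 5% CO2; Benchmarks: DMSO and 10 µM reference inhibitor; Evaluation: per-plate % inhibition versus controls.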
hDAT+cocaine = changed hDAT dopamine uptake under cocaine IC80, either direction, primary screen, cocaine antagonist project, cell-based, LLC-PK1 hDAT, [14C]-dopamine uptake, MLSMR; Sodium-dependent dopamine transporter (Homo sapiens), Q01959; LLC-PK1 hDAT cells, [14C]-dopamine uptake with cocaine IC80; actives deviate in either direction; B-score at 10 µM; hit rate 1.3% among 110,000;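 active = Z score or B-score, a plate-position-corrected score, falls beyond the plate's 99.7% confidence bounds, in either direction; inactive = both scores lie inside the 99.7% bounds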;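 note: scored against the spread of the other compound wells on the same plate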
M1 antag = antagonists of rat M1 muscarinic receptor | AID 628, 2007 | Muscarinic acetylcholine receptor M1 (Rattus norvegicus), P08482 | CHO-M1 cells, Fluo-4 calcium, ACh EC80 antagonist mode; stronger effect = lower value | B-score at 10 µM | hit rate 3.4% among 64,000;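 active = calcium fluorescence response, raw or row-and-column corrected B-score, differing from the plate sample mean either way at a set confidence level, mostly lower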
Jurkat tox 60K = cytotoxicity toward Jurkat T cells, primary screen, cytotoxicity control, cell-based, Jurkat E6.1, 60K MLSMR library. Jurkat E6.1 viability, ATP luminescence, 48 h. inhibition, % at 4 µM. hit rate 1.2% among 56,000;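 active = inhibition above the mean inhibition of all tested compounds plus 3 SD, cut at about 28% in these data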
Numbers without * were called inactive; x = no result given.

SMILES	D1 mod	M1 ag	HEK293 NFkB inh	hDAT+cocaine	M1 antag	Jurkat tox 60K
O=C1CSC(c2cn(-c3ccccc3)nc2-c2cccs2)N1CC1CCCO1 (stereo not drawn)	-0.038	0.91	8	2.7*	0.14	-4
COc1cccc(N=Cc2ccc(O)cc2O)c1	x	2.2*	27	0.32	-0.0016	0
Cc1cccc(-c2noc(CN(C(=O)c3ccc(Br)o3)C(C)C)n2)c1	-0.98	2.6	10	1.8*	0.44	0
CCCCCCC(=O)Nc1nc(C)c(-c2csc(Nc3cc(OC)ccc3OC)n2)s1	x	x	x	2.4*	x	x
CCCOc1ccc(/C(O)=C2/C(=O)C(=O)N(CCCN3CCOCC3)C2c2ccncc2)cc1 (stereo not drawn)	-0.72	-2.9	x	x	-0.026	x
O=C(O)CP(=O)(c1ccccc1)c1ccccc1	-0.18	0.41	7	0.014	0.2	-1
O=C(CCC(=O)N1CCc2ccccc21)N1CCc2ccccc21	0.67	-0.19	12	x	-0.52	12
O=C(O)c1ccc2c(c1)[C@@H]1C=CC[C@@H]1[C@H](c1ccccn1)N2	-3.8*	x	17	-0.46	x	1
Cc1cc(=O)n2nc(N3CCCC(C(=O)N4CCN(c5ccccc5)CC4)C3)sc2n1 (stereo not drawn)	1.2	-0.87	17	1.4	0.29	5
CCc1ccc(NCc2nc3ccccc3c(=O)[nH]2)cc1	x	x	x	-9.2*	x	x
Cc1nc(C)c2c(=O)cc(-c3ccccc3)[nH]c2n1	1.1	-1	24	-0.59	1.7	54*
COCCN(CCOC)c1nc(S(=O)(=O)c2ccc(C)cc2)c(Cl)s1	x	x	x	0.047	x	x
COc1ccc(N(CC(=O)O)S(=O)(=O)c2ccc(OC)c(OC)c2)cc1	-1.2	0.35	x	-0.41	-0.79	x
COc1cccc(C2CC(c3ccccc3)Nc3nc(N)nn32)c1 (stereo not drawn)	5.3*	2	-3	0.47	-0.42	-6
COC(=O)COc1ccc2c(-c3ccc(OC)cc3)cc(=O)oc2c1	x	x	x	0.19	x	x
Cc1ccc(S(=O)(=O)N=S(CC2CC2(Cl)Cl)CC2CC2(Cl)Cl)cc1 (stereo not drawn)	x	x	x	0.66	x	x
Cn1c(=O)oc2cc(S(=O)(=O)NCCN3CCN(c4ccccc4F)CC3)ccc21	-5.9*	-0.77	6	-0.19	0.13	-6
Cc1ccc(-c2nc3cc(NC(=O)C(C)C)ccc3o2)cc1C	-3*	-1.1	-64	-0.45	1	2
CC1CCCN(Cc2nc3c(c(=O)n(C)c(=O)n3C)n2CCCc2ccccc2)C1 (stereo not drawn)	-1	2.4*	5	2.8	-0.0065	4
CCN(CC)S(=O)(=O)c1cccc(C(=O)Nc2nc3cc4c(cc3s2)OCCO4)c1	x	0.59	6	0.089	-0.45	36*
Cc1ccnc(Sc2nc3c(c(=O)[nH]c(=O)n3C)n2CCCc2ccccc2)n1	x	1	9	1.3	1.7	x
COc1cccc(-c2cc(C(=O)Nc3cc(OC)c(OC)c(OC)c3)no2)c1	2.5	2.4*	22	1.3	-1.2	67*
O=C(Cn1c(C(=O)N2CCN(C3CCCC3)CC2)cc2sccc21)c1ccccc1	-1.8	0.094	9	2.5*	0.53	-3
CCOC(=O)C1CCCN(c2nc3ccccc3nc2C(C#N)C(=O)OC(C)C)C1 (stereo not drawn)	0.65	2.2	x	x	-0.12	x
COc1ccc(C(C(C(=O)c2ccco2)N2CCOCC2)N2CCOCC2)cc1 (stereo not drawn)	-0.04	0.41	6	-0.34	-0.041	0
SMILES	D1 mod	M1 ag	HEK293 NFkB inh	hDAT+cocaine	M1 antag	Jurkat tox 60K
CCCOC(=O)/C(C(N)=NCc1ccccc1)=C(\O)OCCC	-0.061	-0.85	26	2.4	0.45	-2
NC(=O)C1CCN(C(=O)CCSc2ccccc2)CC1	x	x	x	-0.96	x	x
COc1ccc(OCCCC(=O)Nc2ccc3c(c2)OCO3)cc1	-0.1	1.4	15	-0.073	-0.041	11
CCc1cc2c(CN3CCN(C)CC3)cc(=O)oc2cc1O	-0.82	-0.56	0	-9.5*	-0.25	-3
O=C(Nc1nnc(-c2cccs2)o1)c1cccc(C(F)(F)F)c1	0.85	2.8	0	-1.2	-0.74	64*
O=C(c1ccco1)N1CCN(C(=O)c2ccc(COc3ccc4c(c3)CCC4)o2)CC1	x	x	x	3.7*	x	x
Cc1ccccc1Cn1nnc(-c2cccc(C(=O)O)c2)n1	-2.7*	0.59	-53	-0.12	-0.5	-4
CCC(c1nnc(SCC(=O)Nc2nnc(-c3ccccc3)o2)o1)N(C)C (stereo not drawn)	x	2.3	7	-0.17	-0.091	-3
NC(=O)C1=C[C@@H](c2ccccc2)C[C@@H](OCCCCO)O1	x	x	x	-0.15	x	x
C=CCn1cnc2c(c1=O)c1nc3ccccc3nc1n2-c1ccccc1	2	0.02	18	x	-14*	-9
Oc1ccc(Cl)cc1CNc1ccc(Br)cn1	0.24	-0.55	-4	-0.37	-0.8	56*
COc1cccc(C2=CC(c3cccc(OC)c3OC)n3nnnc3N2)c1 (stereo not drawn)	2	-1.4	16	-1.5	-0.72	67*
Cc1ccc(C)c(C(=O)COC(=O)c2ccc(Br)o2)c1	0.36	-0.021	2	0.011	2.2*	-1
CCOc1ccc(OCC)c(NC(=O)Nc2ccc3c(c2)N(C)C(=O)CS3)c1	x	x	x	1.9*	x	x
COc1ccccc1S(=O)Cc1ccc(C(=O)NCc2ccccc2Cl)o1 (stereo not drawn)	1.5	0.7	-3	2.4	-0.099	1
CC1=CC(C)(C)Nc2ccc(OC(=O)c3ccco3)cc21	-0.11	-0.0011	45*	-1.1	-0.18	58*
O=C(CSc1nnc2c(n1)[nH]c1ccc(F)cc12)OCc1ccccc1	-0.63	0.18	5	-8.6*	0.12	-4
Cc1ccccc1NC(=O)c1cnc2ccccn2c1=O	-5.8*	-1	-22	0.26	0.21	-2
COC(=O)c1sccc1NC(=O)c1ccc(Cl)s1	1.7	1.4	1	0.1	-0.56	2
COC(=O)Nc1ccc2c(c1)N(C(=O)CCN1CCN3CCCC3C1)c1ccccc1S2 (stereo not drawn)	-2.2	-0.62	10	0.19	-1.1	-8
Cc1ccc(S(=O)(=O)CC(c2ccccc2)N2CCOCC2)cc1 (stereo not drawn)	-0.44	0	3	0.22	1.2	-2
CC(NS(=O)(=O)c1ccccc1)C1COc2ccccc2O1 (stereo not drawn)	x	x	x	-1.2	x	x
O=C(Cc1ccccc1)Nc1ccccc1CO	-0.054	0.19	5	-0.59	0.69	4
CNC(=S)Nc1ccc(Nc2ccccc2)cc1	x	x	x	1.2	x	x
CCn1c(CCNC(=O)c2ccc(OC)c(OC)c2)nc2ccccc21	-4.9*	-0.56	6	0.83	0.64	x
